Results taken from ChEMBL document CHEMBL1127309, “A novel and useful descriptor for hydrophobicity, partition coefficient micellar-water, and its application to a QSAR study of antiplatelet agents” (J Med Chem, 1994).

What was measured:
[1] = Retention time at 40 mM; format: ADME; conditions: 40000 µM
Summary of the method: (§1)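 Reversed-phase HPLC on a C8 column (4.6 × 100 mm, 10 µm) at room temperature (22-25 °C). The mobile phase was Brij35 micelle solution in 10 mM phosphate buffer, pH 4.01, run separately at 25, 30, 35 and 40 mM Brij35. NaNO₃ served as the dead-time marker.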

[2] = test system: Rattus norvegicus; assay: Tested for inhibitory activity on rat platelet aggregation induced by collagen measured after 1 hr of oral administration of compound (10 mg/kg) in rat.; format: functional
[3] = Retention time at 30 mM; format: ADME; conditions: 30000 µM; summary of the method: as §1
[4] = Retention time at 25 mM; format: ADME; conditions: 25000 µM; summary of the method: as §1
[5] = Retention time at 35 mM; format: ADME; conditions: 35000 µM; summary of the method: as §1
[6] = test system: Rattus norvegicus; assay: Tested for antiplatelet activity in rat by conversion of the original antiplatelet activity data (%) to antiplatelet activity values at 10 umol/kg; format: functional
[7] = test system: Rattus norvegicus; assay: Tested for inhibitory activity on rat platelet aggregation induced by collagen ex vivo measured after 1 hr of oral administration of compound (10 mg/kg) in rat.; format: functional

| Structure (SMILES) | Retention time [1] [min] | Retention time [3] [min] | Retention time [4] [min] | Retention time [5] [min] | Inhibition [2] [%] | Log APA [6] | Inhibition [7] [%] |
| --- | --- | --- | --- | --- | --- | --- | --- |
| COc1c(-c2nc(C)c(-c3cccnc3)[nH]2)cc(Cl)c2[nH]c(CCC(=O)O)nc12 | 3.1 | 3.47 | 3.68 | 3.27 | 6 | 0.4 |  |
| Cc1nc2cc(-c3nc(C)c(-c4cccnc4)[nH]3)c(C)cc2[nH]1 | 1.271 | 1.294 | 1.3 | 1.28 | 18 | 0.74 |  |
| Cc1[nH]c(-c2ccccc2Cl)nc1-c1cccnc1 | 6.64 | 7.83 | 8.63 | 7.17 | 9 | 0.38 |  |
| COc1cc(NC(C)=O)c([N+](=O)[O-])cc1-c1nc(C)c(-c2cccnc2)[nH]1 | 7.33 | 9.08 | 10.35 | 8.08 | 86 | 1.5 |  |
| COc1c(-c2nc(C)c(-c3cccnc3)[nH]2)cc2nc(C)[nH]c2c1Cl | 3.79 | 4.36 | 4.69 | 4.05 | 63 | 1.4 |  |
| COc1cc(NC(C)=O)c(Cl)cc1-c1nc(C)c(-c2cccnc2)[nH]1 | 5.78 | 7.01 | 7.95 | 6.32 | 65 | 1.4 |  |
| COc1c(-c2nc(C)c(-c3cccnc3)[nH]2)cc2nc(O)[nH]c2c1Cl | 1.289 | 1.301 | 1.32 | 1.296 | 17 | 0.79 |  |
| Cc1[nH]c(-c2ccccc2F)nc1-c1cccnc1 | 6.57 | 7.84 | 8.75 | 7.13 | 98 | 1.4 |  |
| Cc1nc2cc(Cl)c(-c3nc(C)c(-c4cccnc4)[nH]3)cc2[nH]1 | 3 | 3.41 | 3.56 | 3.19 | 15 | 0.68 |  |
| CCOC(=O)COc1ccccc1-c1nc(C)c(-c2cccnc2)[nH]1 | 6.18 | 7.12 | 9.21 | 6.57 | 12 | 0.6 |  |
| Cc1ccccc1-c1nc(C)c(-c2cccnc2)[nH]1 | 4.39 | 4.92 | 5.2 | 4.64 | 6 | 0.18 |  |

Second part, led by results:

| Retention time [1] [min] | Retention time [3] [min] | Retention time [4] [min] | Retention time [5] [min] | Structure (SMILES) | Inhibition [2] [%] | Log APA [6] | Inhibition [7] [%] |
| --- | --- | --- | --- | --- | --- | --- | --- |
| 3.76 | 4.21 | 4.59 | 3.97 | COc1ccccc1-c1nc(C)c(-c2cccnc2)[nH]1 | 49 | 1.1 |  |
| 2.41 | 2.6 | 2.75 | 2.5 | COc1cc(OC)c(-c2nc(C)c(-c3cccnc3)[nH]2)cc1NC(C)=O | 24 | 0.93 |  |
| 6.52 | 8.14 | 9.36 | 7.24 | COc1c(-c2nc(C)c(-c3cccnc3)[nH]2)cc(Cl)c2[nH]c(C)nc12 | 51 | 1.3 |  |
| 1.99 | 2.16 | 2.23 | 2.06 | COc1cc2[nH]c(C)nc2cc1-c1nc(C)c(-c2cccnc2)[nH]1 | 21 | 0.83 |  |
| 2.43 | 2.7 | 2.79 | 2.56 | COc1c(-c2nc(C)c(-c3cccnc3)[nH]2)ccc2[nH]c(C)nc12 | 16 | 0.72 |  |
| 6 | 7.01 | 7.65 | 6.46 | CSc1ccccc1-c1nc(C)c(-c2cccnc2)[nH]1 | 32 | 0.95 |  |
| 4.77 | 5.44 | 6.01 | 5.08 | CCOc1ccccc1-c1nc(C)c(-c2cccnc2)[nH]1 | 45 | 1.1 |  |
| 1.331 | 1.362 | 1.375 | 1.345 | COc1cc2c(cc1-c1nc(C)c(-c3cccnc3)[nH]1)nc(O)n2C | 11 | 0.57 |  |
| 5 | 5.78 | 6.34 | 5.35 | CNC(=O)Nc1ccccc1-c1nc(C)c(-c2cccnc2)[nH]1 | 46 | 1.1 |  |
| 6.7 | 7.94 | 8.79 | 7.27 | COC(=O)Nc1ccccc1-c1nc(C)c(-c2cccnc2)[nH]1 |  | 1.4 | 73 |
| 3.07 | 3.37 | 3.58 | 3.21 | Cc1[nH]c(-c2ccccc2N)nc1-c1cccnc1 | 25 | 0.8 |  |
